Results from different studies.
Lines come from different studies, so protocols differ. In brackets after ≈: the same amount, converted by molar mass.

NNC(=O)c1ccncc1  MIC90 (Mycolicibacterium smegmatis; microbial growth): 17.7 µM
C[C@@H]1[C@H](O)[C@@H](C)/C=C/C=C/C=C/C=C/C=C/C=C/C=C/[C@H](O[C@@H]2O[C@H](C)[C@@H](O)[C@H](N)[C@@H]2O)C[C@@H]2O[C@](O)(C[C@@H](O)C[C@@H](O)[C@H](O)CC[C@@H](O)C[C@@H](O)CC(=O)O[C@H]1C)C[C@H](O)[C@H]2C(=O)O  MIC (Candida tropicalis; microbial growth, broth dilution; CGMCC2; 48 h): < 0.25 µM
CO[C@H]1/C=C/O[C@@]2(C)Oc3c(C)c(O)c4c(O)c(c(/C=N/N5CCN(C)CC5)c(O)c4c3C2=O)NC(=O)/C(C)=C\C=C\[C@H](C)[C@H](O)[C@@H](C)[C@@H](O)[C@@H](C)[C@H](OC(C)=O)[C@@H]1C  MIC90 (Mycolicibacterium smegmatis; microbial growth): 1.52 µM
C[C@@H]1[C@H](O)[C@@H](C)/C=C/C=C/C=C/C=C/C=C/C=C/C=C/[C@H](O[C@@H]2O[C@H](C)[C@@H](O)[C@H](N)[C@@H]2O)C[C@@H]2O[C@](O)(C[C@@H](O)C[C@@H](O)[C@H](O)CC[C@@H](O)C[C@@H](O)CC(=O)O[C@H]1C)C[C@H](O)[C@H]2C(=O)O  MIC (Candida tropicalis; microbial growth, broth dilution; ATCC13803; 48 h): 32 µg/mL
OC(Cn1cncn1)(Cn1cncn1)c1ccc(F)cc1F  MIC (Candida tropicalis; microbial growth, broth dilution): 8 µg/mL
C=C[C@]1(C)C[C@@H](OC(=O)CS[C@@H]2C[C@H]3CC[C@@H](C2)N3C)[C@]2(C)[C@H](C)CC[C@]3(CCC(=O)[C@H]32)[C@@H](C)[C@@H]1O  MIC90 (Streptococcus agalactiae; microbial growth; clinical isolate): 0.0312 µg/mL
CC(=O)ON=C1C=CC(=C(C#N)c2ccccc2)C=C1  MFC (Candida tropicalis; microbial killing, broth dilution; ATCC13803; 48 h): 4 µg/mL (≈ 15.1 µM)
CC(=O)N1CCN(c2ccc(OCC3COC(Cn4ccnc4)(c4ccc(Cl)cc4Cl)O3)cc2)CC1 (stereo not shown)  MIC (Candida tropicalis; microbial growth, broth dilution; CGMCC2; 48 h): 1 µM
N#CC(=C1C=CC(=NOC(=O)OCc2ccccc2)C=C1)c1ccccc1  MIC (Candida tropicalis; microbial growth, broth dilution; ATCC13803; 48 h): 128 µg/mL
CC(=O)NC[C@H]1CN(c2ccc(N3CCOCC3)c(F)c2)C(=O)O1  MIC90 (Streptococcus viridans; microbial growth; clinical isolate): 1 µg/mL
